Source: ChEMBL document CHEMBL4732169, “Design and synthesis of mycobacterial pks13 inhibitors: Conformationally rigid tetracyclic molecules” (Eur J Med Chem, 2021)
Values after ≈ are worked out from the molar mass of the structure shown.

Columns and labels:
Vero = experiment: Cytotoxicity against African green monkey Vero cells incubated for 72 hrs in DEME medium; type: cell-based; settings: Chlorocebus sabaeus
[1] = tested on: Mycobacterium tuberculosis; experiment: Antitubercular activity against Mycobacterium tuberculosis H37Rv assessed as bacterial growth inhibition incubated for 4 days by MABA assay; type: functional; settings: time 4 day
[2] = Selective index, ratio of CC50 for African green monkey Vero cells to IC50 for Mycobacterium tuberculosis H37Rv
Method in brief: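 Vero (African green monkey kidney) cytotoxicity measured by alamar blue assay to give IC50. SI calculated as IC50(Vero)/MIC(H37Rv).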

[3] = tested on: Mycobacterium tuberculosis; experiment: Binding affinity to wild type Mycobacterium tuberculosis Pks13-TE expressed in Escherichia coli BL21(DE3)pLysS assessed as change in melting temperature at protein to compound molar ratio of 1:5 incubated for 30 mins by nanoDSF assay
Method in brief: (§1)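 Recombinant N-Mbp-His-tagged Pks13-TE domain of Mtb Pks13 (Rv3800c), expressed in E. coli BL21(DE3)pLysS after 0.5 mM IPTG induction and purified to >95%. Protein was incubated with compound (stock in DMSO) in 100 mM NaCl, 20 mM Tris-HCl pH 8.0 for 30 min, with a DMSO blank. nanoDSF ramp 30–90 °C at 2 °C/min, read as the F350/F330 ratio. Tm shift averaged from three measurements.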

[4] = tested on: Mycobacterium tuberculosis; experiment: Binding affinity to wild type Mycobacterium tuberculosis Pks13-TE expressed in Escherichia coli BL21(DE3)pLysS assessed as change in melting temperature at protein to compound molar ratio of 1:10 incubated for 30 mins by nanoDSF assay; method in brief: as §1
[5] = tested on: Mycobacterium tuberculosis; experiment: Antitubercular activity against drug susceptible Mycobacterium tuberculosis V4207 by MABA assay; type: functional
Method in brief: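 Microplate alamar blue assay (MABA) against each Mtb strain, either H37Rv or a clinical isolate (drug-susceptible, MDR or XDR). MIC taken as the lowest concentration giving at least 90% reduction of the bacterial growth signal. Each value is the average of three individual measurements.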

Staphylococcus aureus = experiment: Antibacterial activity against Staphylococcus aureus Newman assessed as inhibition of bacterial growth measured after 18 hrs by two fold serial dilution method; type: functional
Method in brief: (§2)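 Bacteria grown overnight at 37 °C in TSB without antibiotics. Compound in DMSO was serially diluted two-fold to final […] and mixed with an equal volume of bacteria. MIC was read after 18 h at 37 °C; three experiments per condition.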

Escherichia coli [6] = experiment: Antibacterial activity against Escherichia coli AB1157 assessed as inhibition of bacterial growth measured after 18 hrs by two fold serial dilution method; type: functional; method in brief: as §2
Bacillus subtilis = experiment: Antibacterial activity against Bacillus subtilis168 assessed as inhibition of bacterial growth measured after 18 hrs by two fold serial dilution method; type: functional; settings: subsp. subtilis str. 168; method in brief: as §2
Escherichia coli [7] = experiment: Antibacterial activity against Escherichia coli DH5-alpha assessed as inhibition of bacterial growth measured after 18 hrs by two fold serial dilution method; type: functional; method in brief: as §2
[8] = tested on: Mycobacterium tuberculosis; experiment: Inhibition of Mycobacterium tuberculosis Pks13-TE using 4-MUH as substrate by measuring fluorescence product for every 10 mins for 60 mins
Method in brief: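 Pks13-TE thioesterase activity measured with the fluorogenic substrate 4-methylumbelliferyl heptanoate at 20 µM final, in 0.1 M Tris-HCl pH 7.0. Compound was serially diluted from 20 µM down to about 0.0195 µM, or DMSO was added. Points were run in triplicate and averaged to build concentration-response curves for IC50.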

[9] = tested on: Mycobacterium tuberculosis; experiment: Potency index, ratio of MIC for TAM16 to MICfor test compound for antitubercular activity against Mycobacterium tuberculosis H37Rv assessed as bacterial growth inhibition incubated for 4 days by MABA assay; type: functional; settings: time 4 day

SMILES: O=c1[nH]c2cc(Cl)ccc2c2oc3ccc(O)c(CN4CCCCC4)c3c12
- IC50 (Vero): 32 µg/mL (≈ 83.6 µM)
- MIC=<90 [1]: 0.5 µg/mL (≈ 1.31 µM)
- Ratio CC50/IC50 [2]: 64

SMILES: COc1ccc2oc3c4ccccc4oc(=O)c3c2c1C(=O)N1CCCCC1
- MIC=<90 [1]: >64 µg/mL

SMILES: O=c1[nH]c2ccc(O)cc2c2oc3ccc(O)c(CN4CCCCC4)c3c12
- ΔTm [3]: 7.4 °C
- IC50 (Vero): 16 µg/mL (≈ 43.9 µM)
- MIC=<90 [1]: 1 µg/mL (≈ 2.74 µM)
- Ratio CC50/IC50 [2]: 16
- ΔTm [4]: 8.5 °C

SMILES: COc1ccc2[nH]c(=O)c3c(oc4ccc(O)c(CN5CCCCC5)c43)c2c1
- MIC=<90 [1]: 4 µg/mL (≈ 10.6 µM)

SMILES: CCOC(=O)c1c(-c2ccccc2)oc2ccc(OC)c(C(=O)N3CCCCC3)c12
- MIC=<90 [1]: >64 µg/mL

SMILES: O=c1oc2ccccc2c2sc3ccc(O)c(CN4CCCCC4)c3c12
- ΔTm [3]: 7.9 °C
- MIC=<90 [1]: 1 µg/mL (≈ 2.74 µM)
- ΔTm [4]: 9.1 °C

SMILES: NNC(=O)c1ccncc1 [ISONIAZID]
- MIC=<90 [5]: 0.04 µg/mL (≈ 0.292 µM)

SMILES: CCNC(=O)c1c(-c2ccc(OC)cc2)oc2ccc(O)c(CN3CCCCC3)c12
- MIC=<90 [1]: 2 µg/mL (≈ 4.9 µM)

SMILES: O=c1[nH]c2ccc(Cl)cc2c2oc3ccc(O)c(CN4CCCCC4)c3c12
- MIC=<90 [1]: 1 µg/mL (≈ 2.61 µM)

SMILES: C[C@H]1COc2c(N3CCN(C)CC3)c(F)cc3c(=O)c(C(=O)O)cn1c23.C[C@H]1COc2c(N3CCN(C)CC3)c(F)cc3c(=O)c(C(=O)O)cn1c23.O [LEVOFLOXACIN]
- MIC=<90 [5]: 0.125 µg/mL

SMILES: CN[C@H](CC(C)C)C(=O)N[C@H]1C(=O)N[C@@H](CC(N)=O)C(=O)N[C@H]2C(=O)N[C@H]3C(=O)N[C@H](C(=O)N[C@H](C(=O)O)c4cc(O)cc(O)c4-c4cc3ccc4O)[C@H](O)c3ccc(c(Cl)c3)Oc3cc2cc(c3O[C@@H]2O[C@H](CO)[C@@H](O)[C@H](O)[C@H]2O[C@H]2C[C@](C)(N)[C@H](O)[C@H](C)O2)Oc2ccc(cc2Cl)[C@H]1O [VANCOMYCIN]
- MIC (Staphylococcus aureus): 0.39 µg/mL (≈ 0.269 µM)
- MIC (Escherichia coli [6]): > 25 µg/mL
- MIC (Bacillus subtilis): > 25 µg/mL
- MIC (Escherichia coli [7]): > 25 µg/mL

SMILES: O=c1[nH]c2ccc(F)cc2c2oc3ccc(O)c(CN4CCCCC4)c3c12
- IC50 (Vero): 16 µg/mL (≈ 43.7 µM)
- MIC=<90 [1]: 1 µg/mL (≈ 2.73 µM)
- Ratio CC50/IC50 [2]: 16

SMILES: COc1cc2c(cc1C(=O)N1CCCCC1)oc1c3ccccc3oc(=O)c21
- MIC=<90 [1]: >64 µg/mL

SMILES: O=c1[nH]c2cc(F)ccc2c2oc3ccc(O)c(CN4CCCCC4)c3c12
- IC50 (Vero): 16 µg/mL (≈ 43.7 µM)
- MIC=<90 [1]: 0.5 µg/mL (≈ 1.36 µM)
- Ratio CC50/IC50 [2]: 32

SMILES: O=c1[nH]c2cc(O)ccc2c2oc3ccc(O)c(CN4CCCCC4)c3c12
- ΔTm [3]: 7.5 °C
- MIC (Staphylococcus aureus): > 25 µg/mL
- IC50 (Vero): 4 µg/mL (≈ 11 µM)
- MIC (Escherichia coli [6]): > 25 µg/mL
- MIC=<90 [5]: 0.0313 µg/mL (≈ 0.0859 µM)
- INH [8]: 0.58 µM
- MIC (Bacillus subtilis): > 25 µg/mL
- MIC (Escherichia coli [7]): > 25 µg/mL
- MIC=<90 [1]: 0.0313 µg/mL (≈ 0.0859 µM)
- Ratio CC50/IC50 [2]: 64
- ΔTm [4]: 9.4 °C

SMILES: NC[C@H]1O[C@H](O[C@H]2[C@H](O)[C@@H](O[C@H]3O[C@H](CO)[C@@H](O)[C@H](N)[C@H]3O)[C@H](N)C[C@@H]2N)[C@H](O)[C@@H](O)[C@@H]1O [KANAMYCIN]
- MIC (Staphylococcus aureus): 2.34 µg/mL (≈ 4.83 µM)
- MIC (Escherichia coli [6]): 9.39 µg/mL (≈ 19.4 µM)
- MIC=<90 [5]: 2 µg/mL (≈ 4.13 µM)
- MIC (Bacillus subtilis): 9.39 µg/mL (≈ 19.4 µM)
- MIC (Escherichia coli [7]): 2.34 µg/mL (≈ 4.83 µM)

SMILES: O=c1oc2ccccc2c2oc3cc(Br)c(O)c(CN4CCCCC4)c3c12
- MIC=<90 [1]: >64 µg/mL

SMILES: O=c1oc2ccccc2c2oc3ccc(O)c(CN4CCCCC4)c3c12
- MIC=<90 [1]: 0.125 µg/mL (≈ 0.358 µM)

SMILES: O=c1oc2cc(O)ccc2c2oc3ccc(O)c(CN4CCCCC4)c3c12
- Ratio [9]: 8
- MIC=<90 [1]: 0.0039 µg/mL (≈ 0.0107 µM)

SMILES: O=c1[nH]c2c(F)cccc2c2oc3ccc(O)c(CN4CCCCC4)c3c12
- MIC=<90 [1]: 0.5 µg/mL (≈ 1.36 µM)

SMILES: CCOC(=O)c1c(-c2ccccc2)oc2cc(Br)c(O)c(CN3CCCCC3)c12
- MIC=<90 [1]: 32 µg/mL (≈ 69.8 µM)

SMILES: O=c1[nH]c2ccccc2c2oc3ccc(O)c(CN4CCCCC4)c3c12
- ΔTm [3]: 9.6 °C
- MIC=<90 [1]: 0.25 µg/mL (≈ 0.718 µM)
- ΔTm [4]: 10.2 °C

SMILES: CCOC(=O)c1c(-c2ccccc2)sc2ccc(O)c(CN3CCCCC3)c12
- ΔTm [3]: 3.2 °C
- MIC=<90 [1]: 16 µg/mL (≈ 40.5 µM)
- ΔTm [4]: 3.3 °C

SMILES: CCNC(=O)c1c(-c2ccccc2)oc2ccc(O)c(CN3CCCCC3)c12
- MIC=<90 [1]: 4 µg/mL (≈ 10.6 µM)

SMILES: O=c1[nH]c2cc(Br)ccc2c2oc3ccc(O)c(CN4CCCCC4)c3c12
- IC50 (Vero): 64 µg/mL (≈ 150 µM)
- MIC=<90 [1]: 0.5 µg/mL (≈ 1.17 µM)
- Ratio CC50/IC50 [2]: 128

SMILES: CN(C)[C@@H]1C(O)=C(C(N)=O)C(=O)[C@@]2(O)C(O)=C3C(=O)c4c(O)cccc4[C@@](C)(O)[C@H]3C[C@@H]12 [TETRACYCLINE]
- MIC (Staphylococcus aureus): 0.2 µg/mL (≈ 0.45 µM)
- MIC (Escherichia coli [6]): 1.56 µg/mL (≈ 3.51 µM)
- MIC (Bacillus subtilis): > 25 µg/mL
- MIC (Escherichia coli [7]): 0.78 µg/mL (≈ 1.76 µM)

SMILES: CO[C@H]1/C=C/O[C@@]2(C)Oc3c(C)c(O)c4c(O)c(c(/C=N/N5CCN(C)CC5)c(O)c4c3C2=O)NC(=O)/C(C)=C\C=C\[C@H](C)[C@H](O)[C@@H](C)[C@@H](O)[C@@H](C)[C@H](OC(C)=O)[C@@H]1C [RIFAMPIN]
- MIC=<90 [5]: 0.0625 µg/mL (≈ 0.0759 µM)

SMILES: O=c1[nH]c2ccc(Br)cc2c2oc3ccc(O)c(CN4CCCCC4)c3c12
- MIC=<90 [1]: 32 µg/mL (≈ 74.9 µM)

SMILES: O=c1[nH]c2c(Cl)cccc2c2oc3ccc(O)c(CN4CCCCC4)c3c12
- MIC=<90 [1]: 1 µg/mL (≈ 2.61 µM)

SMILES: COc1ccc2c(c1)[nH]c(=O)c1c2oc2ccc(O)c(CN3CCCCC3)c21
- ΔTm [3]: 8.7 °C
- IC50 (Vero): 64 µg/mL (≈ 169 µM)
- MIC=<90 [1]: 0.25 µg/mL (≈ 0.661 µM)
- Ratio CC50/IC50 [2]: 256
- ΔTm [4]: 9 °C

SMILES: O=c1oc2ccccc2c2[nH]c3ccc(O)c(CN4CCCCC4)c3c12
- ΔTm [3]: 0.8 °C
- MIC=<90 [1]: 32 µg/mL (≈ 91.8 µM)
- ΔTm [4]: 3.1 °C

SMILES: CCOC(=O)c1c(-c2ccccc2)oc2ccc(O)c(CN3CCCCC3)c12
- INH [8]: 4.6 µM
- MIC=<90 [1]: 2 µg/mL (≈ 5.27 µM)

SMILES: CCOC(=O)c1c(-c2ccccc2)oc2cc(C(=O)N3CCCCC3)c(OC)cc12
- MIC=<90 [1]: >64 µg/mL

SMILES: CNC(=O)c1c(-c2ccc(O)cc2)oc2ccc(O)c(CN3CCCCC3)c12
- MIC=<90 [1]: 0.0313 µg/mL (≈ 0.0823 µM)

SMILES: CCNC(=O)c1c(-c2ccc(F)cc2)oc2ccc(O)c(CN3CCCCC3)c12
- MIC=<90 [1]: 4 µg/mL (≈ 10.1 µM)

SMILES: CCOC(=O)c1c(-c2ccccc2)[nH]c2ccc(O)c(CN3CCCCC3)c12
- MIC=<90 [1]: >32 µg/mL

SMILES: CC1COc2c(N3CCN(C)CC3)c(F)cc3c(=O)c(C(=O)O)cn1c23 (stereo not drawn) [OFLOXACIN]
- MIC=<90 [5]: 0.5 µg/mL (≈ 1.38 µM)
